SIRT5 inh: sirtuin-5 (human) deacylase inhibition. Purified SirT5, succinyl-peptide AMC, trypsin-coupled fluorescence. 330,000 tested, 1.1% active. inhibition, % at 15 µM. Q9NXA8; in the data active = inhibition above about 15%; inconclusive = no clear call, values can overlap the other calls
PDI turbidity: blocks human protein disulfide isomerase activity; P07237; PDI insulin aggregation turbidity, A650, 90 min; inhibition, % at 10 µM; 350,000 tested, 0.052% active;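 active = mean inhibition across replicates of 30% or more, whatever share of single replicates reach that level; inconclusive = mean inhibition below 30% while every single replicate reaches 30%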
FN deposition inh: fibronectin deposition inhibition; AH1F fibroblasts, Alexa488-fibronectin deposition fluorescence, overnight; inhibition, % at 12.6 µM; 350,000 tested, 0.086% active; AID 743247;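 active = mean inhibition across replicates of 30% or more, regardless of how many single replicates reach that level; inconclusive = mean under 30% yet at least half of replicates reach 30%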;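 note: positive control wells lacked labelled fibronectin entirely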
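Schedule: 1 h cell adhesion before compound, then overnight fibronectin incubation; test system: AH1F fibroblast monolayer depositing Alexa488-labelled fibronectin into matrix; quantity: 10000 AH1F cells per well; probe or stimulus: fluorescent fibronectin at 24 nM final; signal: fluorescence, ex 485 nm, em 525 nm; evaluation: percent inhibition as loss of matrix-bound fibronectin fluorescence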
ERp5 inh: ERp5 (human) disulfide isomerase inhibition; ERp5 insulin aggregation, absorbance 650 nm, 90 min; Q15084; 350,000 tested, 0.05% active; inhibition, % at 9.99 µM; AID 651711;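 active = mean replicate inhibition above about 25%, with every replicate also reaching it, limit read from the data, passing the limit was not always enough; inconclusive = only one of those two criteria met; inactive = neither criterion met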
MLL AF4-AF9 inh: inhibitors of human MLL-AF4/AF9 interaction. P42568. AID 651704. AlphaScreen, biotin-AF4 peptide binding to FLAG-AF9. 350,000 tested, 0.47% active. inhibition, % at 10 µM;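 active = every replicate reaching a set inhibition limit, whatever the replicate mean, cut at about 25% in these data; inconclusive = mean inhibition reaches that limit but some replicates miss it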;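 note: 0% = plate neutral control median and 100% = total signal loss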
Target sequence (P42568 whole entry, looked up): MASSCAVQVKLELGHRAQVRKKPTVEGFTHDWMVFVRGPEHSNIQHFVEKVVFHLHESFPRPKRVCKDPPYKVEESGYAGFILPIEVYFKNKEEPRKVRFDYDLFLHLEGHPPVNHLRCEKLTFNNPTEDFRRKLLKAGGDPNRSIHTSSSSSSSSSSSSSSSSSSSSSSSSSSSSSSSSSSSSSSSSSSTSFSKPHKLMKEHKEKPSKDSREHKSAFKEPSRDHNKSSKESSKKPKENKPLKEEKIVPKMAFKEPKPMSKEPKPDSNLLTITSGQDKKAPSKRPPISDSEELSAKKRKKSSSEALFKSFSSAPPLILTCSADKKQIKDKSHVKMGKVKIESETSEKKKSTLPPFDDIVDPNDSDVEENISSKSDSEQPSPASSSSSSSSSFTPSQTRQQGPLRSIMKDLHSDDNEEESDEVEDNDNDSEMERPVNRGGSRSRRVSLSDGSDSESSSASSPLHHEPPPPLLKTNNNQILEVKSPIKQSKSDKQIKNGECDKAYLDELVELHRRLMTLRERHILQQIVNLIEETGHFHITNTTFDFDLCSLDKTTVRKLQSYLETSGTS
Active calls of the source: *; ? = inconclusive; . = not tested or not shown; ! = a repeat was not active. Most compounds without a hit are left out; they make up all but 1.3% or so of the library.

SMILES	SIRT5 inh	PDI turbidity	FN deposition inh	ERp5 inh	MLL AF4-AF9 inh
O=C1CN(S(=O)(=O)Cc2ccccc2)C[C@H]2[C@@H](c3ccc(C#CCC4CCCC4)cc3)[C@H](CO)N12	12	.	.	-5	2
O=c1c2ccccc2ncn1Cc1ccc2c(c1)OCO2	0	-9	5	3	1
Cc1ccc(Cl)c(NC(=O)COC(=O)C2CCC2)c1Cl	7	1	4	2	-3
C[C@@H]1CN([C@H](C)CO)C(=O)CCCn2cc(nn2)CO[C@H]1CN(C)S(=O)(=O)c1ccc(F)cc1	23*!	.	-13	1	-9
CS(=O)(=O)n1nc(OC(=O)c2cccs2)cc1N	3	-2	-6	-1	-12
C[C@@H]1CN([C@H](C)CO)C(=O)Cc2cc(NC(=O)Nc3ccccc3)ccc2O[C@H]1CN(C)S(=O)(=O)c1ccc(F)cc1	2	.	.	13	-10
C[C@@H]1CN([C@H](C)CO)C(=O)c2cc(NC(=O)C3CC3)ccc2O[C@@H]1CN(C)Cc1ccc2c(c1)OCO2	17*	.	.	-2	.
COCCNC(=O)C1(C)CCCN(C(=O)c2cccc(Cl)c2)C1 (stereo unspecified)	-1	6	-3	-6	0
COc1ccc(C#Cc2ccc3c(c2)O[C@H](CN(C)S(=O)(=O)c2ccccc2F)[C@H](C)CN([C@H](C)CO)S3(=O)=O)cc1	16*!	.	-7	2	-2
C[C@@H]1CN([C@@H](C)CO)C(=O)CCCn2nncc2CO[C@H]1CN(C)Cc1ccc(Cl)c(Cl)c1	16*!	1	-4	2	-3
CCOc1[nH]n(-c2ccccc2)c(=O)c1C=Nc1ccc(C)cc1	18*	-6	.	6	0
COc1ccc(C(CNC(=O)COc2c(C)cc(C)cc2C)N2CCOCC2)cc1 (stereo unspecified)	-1	-7	.	-1	8
Cc1cc(/C=C2\SC(=S)N(C)C2=O)c(C)n1-c1ccc(O)cc1	-5	75*	-4	5	3
O=C(CSc1nnc(Cc2cccs2)n1Cc1ccco1)Nc1cc(Cl)cc(Cl)c1	.	2	5	.	.
COc1ccc(-c2ccc([C@@H]3[C@H]4CN(C(=O)c5ccccn5)CC(=O)N4[C@H]3CO)cc2)cc1	3	.	.	1	-1
COc1ccc(C(=O)COC(=O)/C=C/c2ccc(S(=O)(=O)Nc3cccc(S(N)(=O)=O)c3)cc2)cc1	-1	-5	-3	6	0
Cc1cnc(C)c(N2CCN(Cc3nc(-c4ccc(C)o4)oc3C)CC2)n1	-2	4	.	1	5
O=C1NN(c2ccccc2)C(=O)/C1=C/c1ccc(-c2ccc(C(=O)O)cc2)o1	24*	6	1	-1	-28
Cn1cc(/C=C/c2cc[n+](C)cc2)c2cc(F)ccc21	11	9	.	14	.
COc1ccc2c3c(n(C)c2c1)[C@H](CO)NCC31CN(CC2CCOCC2)C1	-3	.	11	-1	35*
Cc1ccc(S(=O)(=O)NCC[C@@H]2CC[C@H](NC(=O)CCN3CCCCC3)[C@@H](CO)O2)cc1	17*	.	5	2	3
CCOc1ccccc1N1CC(C(=O)N(CC)CC(=O)Nc2ccc3c(c2)OCCO3)CC1=O (stereo unspecified)	0	-5	4	7	17
COC(=O)c1ccc(/C=N/NC(=O)CNc2cccc(C)c2)cc1	24*	2	2	-2	0
OC[C@H]1[C@H](c2ccc(C#Cc3ccccc3F)cc2)[C@@H]2CN(CC3CCOCC3)CCCCN12	0	.	-2	-1	19
COc1cccc(/C=C2\SC(=S)N(CC3CCCO3)C2=O)c1 (stereo unspecified)	-1	4	-10	8	32*
SMILES	SIRT5 inh	PDI turbidity	FN deposition inh	ERp5 inh	MLL AF4-AF9 inh
O=C(O)c1ccccc1C(=O)N1N=C2/C(=C/c3cccc([N+](=O)[O-])c3)CCCC2C1c1cccc([N+](=O)[O-])c1 (stereo unspecified)	24*	5	3	3	1
Cc1c(Br)c(O)c(Br)c(O)c1/C=N/n1c(-c2ccccc2)n[nH]c1=S	30*	-5	.	4	.
Cc1cc2c(=Cc3ccc(N(C)C)cc3)c3ccccc3n2[n+]1C	3	-4	-26	-7	30*
Cc1ccc(C)c(N2CCN(C(=O)c3cccn4c(=O)c5sccc5nc34)CC2)c1	19*	-3	7	7	3
CC(=O)Nc1cccc(-c2ccnc3c2CC(C(=O)NCc2ccncc2)O3)c1 (stereo unspecified)	.	-1	-22	-1	-8
CN(C)c1ccc(C2C3CCCc4ccccc4C3=NN2C)cc1 (stereo unspecified)	-2	-7	1	1	30*
CC(C)c1ccc(NC(=O)CN2CCN(c3ccccn3)CC2)cc1	-2	8	2	-1	-1
Cc1ccc([N+](=O)[O-])cc1NC(=O)CN(C(=O)c1ccccc1Cl)C1CCCCC1	-3	1	32*	-1	7
C[C@@H]1CCCCO[C@H](CN(C)Cc2ccc(Cl)c(Cl)c2)[C@@H](C)CN([C@H](C)CO)C(=O)c2cc(NC(=O)CCCCCC(=O)Nc3ccccc3N)ccc2O1	.	.	-7	-6	1
COC(=O)Cn1c(C)c(C(C)=O)c(C(C)=O)c1C	-5	1	.	-4	.
CCCC#Cc1ccc2c(c1)O[C@@H](CN(C)C(=O)Nc1ccccc1F)[C@H](C)CN([C@@H](C)CO)S2(=O)=O	17*	.	5	2	1
C#CCOCCOCCOCCNc1nc(N2CCN(C(=O)[C@H](CCC(=O)O)n3cc(C(N)CC(C)C)nn3)CC2)nc(N2CCN(C(=O)[C@H](Cc3cc4ccccc4[nH]3)n3cc(C(N)CC(C)C)nn3)CC2)n1 (stereo partly specified)	.	36*	.	.	.
Cc1ccccc1-c1ccc([C@@H]2[C@H](CO)N3CCCCN(CC4CC4)C[C@@H]23)cc1	-1	.	.	-3	16
c1ccc(CCCNc2ncnc3nc[nH]c23)cc1	18*	-9	8	-2	1
COc1ccc(S(=O)(=O)N2CCOCC2)cc1NC(=O)CSc1nc(C)c(C)c(C)n1	.	-6	.	0	1
COc1ccc(-c2csc3nc[nH]c(=O)c23)cc1	23*	9	0	0	-5
Cc1ccc(C(=O)Nc2c(-c3cccs3)c(=O)c3ccccc3n2C)cc1	.	4	.	.	.
C[C@@H]1CN([C@@H](C)CO)C(=O)Cc2cc(NC(=O)CCCN(C)C)ccc2O[C@H]1CN(C)Cc1ccc(Oc2ccccc2)cc1	-4	.	.	-1	39*
C[C@H](CO)N1C[C@H](C)[C@@H](CN(C)C(=O)NC2CCCCC2)Oc2ccc(NS(=O)(=O)c3cccs3)cc2C1=O	16*!	-3	-2	-5	-2
CN(C)CC(=O)Nc1ccc2c(c1)[C@@H]1C[C@@H](CC(=O)N3CCCCC3)O[C@@H](CO)[C@@H]1O2	-3	.	.	-2	3
C[C@@H]1CN([C@@H](C)CO)C(=O)c2cccc(NC(=O)Nc3ccccc3)c2O[C@H]1CN(C)Cc1ccc(C(=O)Nc2ccccc2N)cc1	5	.	.	15	-2
C[C@H](CO)N1C[C@H](C)[C@@H](CN(C)C(=O)Nc2ccc3c(c2)OCO3)Oc2cc(C3=CCCC3)ccc2S1(=O)=O	20*	.	12	1	2
